In ChEMBL document CHEMBL5724801, “EUbOPEN Chemogenomics Library - Multiplex” (2024):
Values joined by “and” are separate entries in the source; they are usually repeats but may differ in a detail not shown here. Equal values may be shown once.

System: Fibroblast
Test: Multiplex assay against human fibroblast
Assay type: toxicity, cell-based
How it was run: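 Four dyes were applied at seeding to live cells: Hoechst33342, BioTracker Green Microtubule Cytoskeleton Dye, MitoTracker Red and Annexin V Alexa Fluor 680. Imaging after compound addition used a CQ1 microscope at 37°C and 5% CO2. CellPathfinder machine-learning gating then sorted cells into Hoechst high-intensity objects or normal cells, normal cells into healthy, pyknosed or fragmented nuclei, and pyknosed cells into mitotic or apoptotic, with tubulin, mitochondrial-mass and membrane-permeability phenotypes given as per cents of healthy-nucleus cells.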

[1] = 12 h, 1 µM, compound concentration 1 uM
[2] = 12 h, 10 µM, compound concentration 10 uM
[3] = 24 h, 1 µM, compound concentration 1 uM
[4] = 24 h, 10 µM, compound concentration 10 uM
[5] = 48 h, 1 µM, compound concentration 1 uM
[6] = 48 h, 10 µM, compound concentration 10 uM

CC(C)(C)c1cc(NC(=O)Nc2ccc(-c3cn4c(n3)sc3cc(OCCN5CCOCC5)ccc34)cc2)no1 [QUIZARTINIB]
Population Apoptotic (%) [1]: 42% and 41% | Population Fragmented Nuclei (%) [1]: 16% and 24% | Population Healthy Nuclei (%) [1]: 65% and 52% | Population Hoechst High Intensity Objects (%) [1]: 2% | Population Membrane Permeable-Phenotype (%) [1]: 0% and 1% | Population Mitochondria Different-Phenotype (%) [1]: 7% and 5% | Population Mitotic Cells (%) [1]: 57% and 58% | Population Normal (%) [1]: 97% | Population Pyknosed Nuclei (%) [1]: 17% and 23% | Population Tubulin-Different-Phenotype (%) [1]: 31% and 41% | Total Cell Count [1]: 150 and 137 | Population Apoptotic (%) [2]: 43% and 48% | Population Fragmented Nuclei (%) [2]: 34% and 35% | Population Healthy Nuclei (%) [2]: 56% and 45% | Population Hoechst High Intensity Objects (%) [2]: 3% and 5% | Population Membrane Permeable-Phenotype (%) [2]: 0% and 5% | Population Mitochondria Different-Phenotype (%) [2]: 10% and 5% | Population Mitotic Cells (%) [2]: 56% and 51% | Population Normal (%) [2]: 96% and 94% | Population Pyknosed Nuclei (%) [2]: 8% and 18% | Population Tubulin-Different-Phenotype (%) [2]: 75% and 70% | Total Cell Count [2]: 190 and 162 | Population Apoptotic (%) [3]: 58% and 42% | Population Fragmented Nuclei (%) [3]: 14% and 25% | Population Healthy Nuclei (%) [3]: 72% and 61% | Population Hoechst High Intensity Objects (%) [3]: 1% and 3% | Population Membrane Permeable-Phenotype (%) [3]: 0% and 2% | Population Mitochondria Different-Phenotype (%) [3]: 6% | Population Mitotic Cells (%) [3]: 41% and 57% | Population Normal (%) [3]: 98% and 96% | Population Pyknosed Nuclei (%) [3]: 12% and 13% | Population Tubulin-Different-Phenotype (%) [3]: 32% and 44% | Total Cell Count [3]: 137 and 152 | Population Apoptotic (%) [4]: 75% and 39% | Population Fragmented Nuclei (%) [4]: 33% and 40% | Population Healthy Nuclei (%) [4]: 57% and 46% | Population Hoechst High Intensity Objects (%) [4]: 1% and 4% | Population Membrane Permeable-Phenotype (%) [4]: 0% and 1% | Population Mitochondria Different-Phenotype (%) [4]: 21% and 10% | Population Mitotic Cells (%) [4]: 25% and 60% | Population Normal (%) [4]: 98% and 95% | Population Pyknosed Nuclei (%) [4]: 8% and 13% | Population Tubulin-Different-Phenotype (%) [4]: 71% and 70% | Total Cell Count [4]: 190 and 179 | Population Apoptotic (%) [5]: 75% and 42% | Population Fragmented Nuclei (%) [5]: 19% and 30% | Population Healthy Nuclei (%) [5]: 71% and 60% | Population Hoechst High Intensity Objects (%) [5]: 8% and 3% | Population Membrane Permeable-Phenotype (%) [5]: 0% and 1% | Population Mitochondria Different-Phenotype (%) [5]: 5% and 8% | Population Mitotic Cells (%) [5]: 25% and 57% | Population Normal (%) [5]: 91% and 96% | Population Pyknosed Nuclei (%) [5]: 9% | Population Tubulin-Different-Phenotype (%) [5]: 38% and 34% | Total Cell Count [5]: 145 and 158 | Population Apoptotic (%) [6]: 79% and 60% | Population Fragmented Nuclei (%) [6]: 30% and 44% | Population Healthy Nuclei (%) [6]: 56% and 50% | Population Hoechst High Intensity Objects (%) [6]: 7% and 3% | Population Membrane Permeable-Phenotype (%) [6]: 0% and 2% | Population Mitotic Cells (%) [6]: 20% and 40% | Population Normal (%) [6]: 92% and 96% | Population Pyknosed Nuclei (%) [6]: 13% and 5% | Population Tubulin-Different-Phenotype (%) [6]: 74% and 59% | Total Cell Count [6]: 195

Cc1ccc(/C(=C\CN2CCCC2)c2ccccn2)cc1 [TRIPROLIDINE]
Population Apoptotic (%) [1]: 52% and 41% | Population Fragmented Nuclei (%) [1]: 17% and 28% | Population Healthy Nuclei (%) [1]: 64% and 45% | Population Hoechst High Intensity Objects (%) [1]: 3% and 4% | Population Membrane Permeable-Phenotype (%) [1]: 0% and 1% | Population Mitochondria Different-Phenotype (%) [1]: 9% | Population Mitotic Cells (%) [1]: 47% and 58% | Population Normal (%) [1]: 96% and 95% | Population Pyknosed Nuclei (%) [1]: 18% and 25% | Population Tubulin-Different-Phenotype (%) [1]: 29% and 60% | Total Cell Count [1]: 119 and 127 | Population Apoptotic (%) [2]: 57% and 50% | Population Fragmented Nuclei (%) [2]: 14% and 26% | Population Healthy Nuclei (%) [2]: 64% and 52% | Population Hoechst High Intensity Objects (%) [2]: 2% | Population Membrane Permeable-Phenotype (%) [2]: 0% and 9% | Population Mitochondria Different-Phenotype (%) [2]: 5% and 9% | Population Mitotic Cells (%) [2]: 42% and 50% | Population Normal (%) [2]: 97% | Population Pyknosed Nuclei (%) [2]: 20% and 21% | Population Tubulin-Different-Phenotype (%) [2]: 44% and 59% | Total Cell Count [2]: 139 and 141 | Population Apoptotic (%) [3]: 43% and 46% | Population Fragmented Nuclei (%) [3]: 17% and 29% | Population Healthy Nuclei (%) [3]: 69% and 43% | Population Hoechst High Intensity Objects (%) [3]: 4% and 9% | Population Membrane Permeable-Phenotype (%) [3]: 1% and 6% | Population Mitochondria Different-Phenotype (%) [3]: 3% and 6% | Population Mitotic Cells (%) [3]: 56% and 53% | Population Normal (%) [3]: 95% and 90% | Population Pyknosed Nuclei (%) [3]: 13% and 27% | Population Tubulin-Different-Phenotype (%) [3]: 23% and 64% | Total Cell Count [3]: 128 and 121 | Population Apoptotic (%) [4]: 47% and 58% | Population Fragmented Nuclei (%) [4]: 15% and 29% | Population Healthy Nuclei (%) [4]: 68% and 52% | Population Hoechst High Intensity Objects (%) [4]: 4% and 2% | Population Membrane Permeable-Phenotype (%) [4]: 0% and 6% | Population Mitochondria Different-Phenotype (%) [4]: 3% and 12% | Population Mitotic Cells (%) [4]: 52% and 41% | Population Normal (%) [4]: 95% and 97% | Population Pyknosed Nuclei (%) [4]: 15% and 17% | Population Tubulin-Different-Phenotype (%) [4]: 41% and 62% | Total Cell Count [4]: 142 and 141 | Population Apoptotic (%) [5]: 54% and 52% | Population Fragmented Nuclei (%) [5]: 26% and 29% | Population Healthy Nuclei (%) [5]: 65% and 48% | Population Hoechst High Intensity Objects (%) [5]: 3% and 7% | Population Membrane Permeable-Phenotype (%) [5]: 1% and 7% | Population Mitochondria Different-Phenotype (%) [5]: 2% and 10% | Population Mitotic Cells (%) [5]: 45% and 48% | Population Normal (%) [5]: 96% and 92% | Population Pyknosed Nuclei (%) [5]: 8% and 21% | Population Tubulin-Different-Phenotype (%) [5]: 31% and 57% | Total Cell Count [5]: 135 and 124 | Population Apoptotic (%) [6]: 38% and 42% | Population Fragmented Nuclei (%) [6]: 20% and 32% | Population Healthy Nuclei (%) [6]: 69% and 56% | Population Hoechst High Intensity Objects (%) [6]: 7% and 5% | Population Membrane Permeable-Phenotype (%) [6]: 1% and 5% | Population Mitochondria Different-Phenotype (%) [6]: 6% and 9% | Population Mitotic Cells (%) [6]: 61% and 57% | Population Normal (%) [6]: 92% and 94% | Population Pyknosed Nuclei (%) [6]: 9% and 10% | Population Tubulin-Different-Phenotype (%) [6]: 35% and 54% | Total Cell Count [6]: 142 and 140
